Hits are enriched below; roughly 3.8% of the tested compounds scored in any of these assays.
XiGFP reactiv: X-chromosome reactivation activator | XiGFP mouse fibroblasts, % GFP-positive cells imaging, 3 d; cells co-treated with 5-aza-dC sensitizer; scaled so ellipticine positive control = 100% | activation, % at 7.58 µM | actives 0.055% (n = 360,000) | AID 743238;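 active = mean normalized replicate activation at least 10% and every replicate at or above 10%; inconclusive = only one of the two criteria met; inactive = mean below 10% and not all replicates reach 10%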
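Material: XiGFP fibroblasts, SV40-immortalized; Buffer or medium: DMEM containing 5-aza-dC; Compound dosing: single point; Times: 3 days compound exposure.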
FGF22 binding: binders of recombinant human FGF22 by thermal shift; activity (Tm shift, normalised), % at 9.99 µM; SYPRO orange fluorescence; percent of sucrose octasulfate shift, DMSO zero; actives 1.5% (n = 340,000); Q9HCT0;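 active = mean Tm shift, scaled 0 neutral to 100 positive control, at about 1.3% or above, every replicate too, limit read from the data; inconclusive = no clear call, values can overlap the other calls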
Target sequence (Q9HCT0 whole entry, looked up): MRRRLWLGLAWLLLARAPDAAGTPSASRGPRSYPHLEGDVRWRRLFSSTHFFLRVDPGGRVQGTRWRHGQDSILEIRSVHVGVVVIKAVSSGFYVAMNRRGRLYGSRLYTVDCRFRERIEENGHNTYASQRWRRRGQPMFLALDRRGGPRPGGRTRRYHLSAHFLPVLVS
ARNT TACC3 PPI: disrupts binding between human ARNT and TACC3. AlphaScreen His-ARNT PAS-B/GST-TACC3 binding, luminescence; TACC3 fragment carries E629A point mutation. inhibition, % at 9.99 µM. actives 0.66% (n = 390,000);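 active = mean inhibition of replicates at least 50% and at least half of replicates each reaching 50%; inconclusive = half or more replicates reach 50% but mean below 50%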
SIRT5 inh: blocks human SIRT5 desuccinylation of peptide; Purified SirT5, succinyl-peptide AMC, trypsin-coupled fluorescence; Q9NXA8; inhibition, % at 15 µM; actives 1.1% (n = 330,000); in the data active = inhibition above about 15%; inconclusive = no clear call, values can overlap the other calls
Target sequence (Q9NXA8 whole entry, looked up): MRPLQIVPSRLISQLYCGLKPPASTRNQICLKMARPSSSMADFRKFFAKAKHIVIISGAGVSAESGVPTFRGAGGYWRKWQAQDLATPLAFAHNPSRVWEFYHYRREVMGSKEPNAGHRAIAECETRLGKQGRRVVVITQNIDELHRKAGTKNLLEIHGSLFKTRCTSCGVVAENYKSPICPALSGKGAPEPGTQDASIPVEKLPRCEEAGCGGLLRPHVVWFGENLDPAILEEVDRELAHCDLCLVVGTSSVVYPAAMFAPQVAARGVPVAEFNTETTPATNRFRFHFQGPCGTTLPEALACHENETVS
DENV2 CPE rescue: inhibitors of DENV2 cytopathic effect. DENV2-infected cells, cytopathic effect rescue, plate reader. CPE inhibition, % at 9.99 µM. actives 1.7% (n = 350,000). AID 651640; in the data active = CPE inhibition above about 20%, passing the limit was not always enough; inconclusive = no clear call, values can overlap the other calls; tested in BHK-21 cells
FN deposit inh: fibronectin deposition inhibition. AH1F fibroblasts, Alexa488-fibronectin deposition fluorescence, overnight. inhibition, % at 12.6 µM. actives 0.086% (n = 350,000). AID 743247;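 active = mean inhibition across replicates of 30% or more, regardless of how many single replicates reach that level; inconclusive = mean under 30% yet at least half of replicates reach 30%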
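Material: AH1F fibroblasts assembling fluorescent fibronectin matrix; amount: 10000 AH1F cells/well; medium: DMEM, 2% serum; reagent: Alexa488-fibronectin, 24 nM final in well; dosing: single compound dose, delivered by pin transfer; incubation: 1 h adhesion, overnight exposure; detection: fluorescence after three HBSS washes, excitation 485 nm, emission 525 nm; measure: fibronectin deposition inhibition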
A number is an active result; i = inactive; ? = inconclusive; nt = no result given; ! = not confirmed by another sample.

SMILES	XiGFP reactiv	FGF22 binding	ARNT TACC3 PPI	SIRT5 inh	DENV2 CPE rescue	FN deposit inh
CCn1cc(C(=O)O)c(=O)c2cc(F)c(N3CCN(C(=S)NC(=O)c4ccc(F)cc4)CC3)cc21	i	i	i	i	i	i
CC[C@H]1C/C=C\C[C@H](c2ccc(F)cc2)NC(=O)CCC(=O)N1	i	nt	nt	nt	nt	i
C#CCOCCOCCOCCNc1nc(N2CCN(C(=O)Cn3cc(CC(C)O)nn3)CC2)nc(N2CCN(C(=O)[C@H]([C@@H](C)O)n3cc(CCCCN)nn3)CC2)n1 (some centres not stated)	i	i	i	i	i	i
COc1ccc(NC(=O)Nc2ccc3c(c2)C(=O)N([C@@H](C)CO)C[C@H](C)[C@H](CN(C)C(=O)Nc2ccc(C(F)(F)F)cc2)OCCCC[C@H](C)O3)cc1	i	i	i	i	i	nt
O=c1cc(C=NNc2ccccc2)[nH]c(=O)[nH]1	i	i	i	i	i	i
Cc1ccc(N(Cc2ccc(C(=O)NCC3CCCO3)cc2)S(C)(=O)=O)cc1C (configuration not stated)	i	43.4	i	i	i	i
CC1(C(=O)NCCCN2CCOCC2)Oc2cccnc2NC1=O (configuration not stated)	i	43	i	i	i	i
CCCc1cn(CC[C@H]2CC[C@H](NC(=O)CCN3CCCCC3)[C@H](CO)O2)nn1	i	i	i	i	i	i
Cc1noc(C)c1NC(=O)N[C@@H]1CC[C@@H](CCNC(=O)C2CCC2)O[C@@H]1CO	i	i	i	i	i	nt
Oc1cccc(C=NNc2ccccn2)c1	i	i	i	i	i	i
COC(=O)Cn1c2ccccc2c2nc(=O)cc(C)n21	i	i	i	i	i	i
C[C@@H]1CN([C@H](C)CO)S(=O)(=O)c2ccc(-c3cccc(F)c3)cc2O[C@@H]1CN(C)C	i	i	i	i	i	i
Cc1csc(SCC(=O)Nc2ccccc2[N+](=O)[O-])n1	i	44	i	i	i	i
C[C@@H]1CN([C@@H](C)CO)C(=O)c2cccc(NS(C)(=O)=O)c2O[C@@H]1CN(C)C(=O)Nc1ccc(F)cc1	i	i	i	i	i	i
O=C(NCC(c1ccco1)N1CCN(c2ccc(F)cc2)CC1)c1ccc2c(c1)OCO2 (configuration not stated)	i	i	i	i	i	i
CN(CCc1cnn(C)c1)C(=O)CCc1nnc(CCCc2ccccc2)o1	i	43	i	i	i	i
CCCN1CCC(=O)N(CCOc2ccccc2)CC1	i	i	i	nt	i	i
COc1ccccc1NC(=O)N1C[C@H]2[C@@H](c3ccccc31)[C@H](CO)N2C(C)=O	i	i	i	i	20	nt
CCN(CC)S(=O)(=O)c1ccc(NC(=O)c2cccs2)cc1	i	43.3	nt	i	i	i
COc1ccc(-c2cnc3c(c2)C(=O)N([C@@H](C)CO)C[C@H](C)[C@@H](CN(C)Cc2ccc(C(=O)O)cc2)O3)cc1	i	i	i	21.0	?	nt
COc1ccc(C2c3[nH]c4ccccc4c3CCN2C(=O)c2cc3ncccn3n2)c(F)c1 (configuration not stated)	i	43.0	i	i	i	i
Cc1ccc2[nH]c(C)c(/C=C/c3cc[n+](C)cc3)c2c1	45.3	i	i	i	i	i
Cc1ccc(S(=O)(=O)N(C)C[C@H]2Oc3ccc(NC(=O)Nc4ccc(C(F)(F)F)cc4)cc3C(=O)N([C@H](C)CO)C[C@H]2C)cc1	i	2.7	i	i	44.1	nt
Cc1c(NS(=O)(=O)c2cccc(C(=O)NCc3ccccc3Cl)c2)c(=O)n(-c2ccccc2)n1C	i	i	i	16	i	i
Cc1c(C(=O)Nc2ccccc2)cnn1-c1ccccc1	i	i	i	i	i	i
SMILES	XiGFP reactiv	FGF22 binding	ARNT TACC3 PPI	SIRT5 inh	DENV2 CPE rescue	FN deposit inh
Cc1noc(C)c1NC(=O)Nc1cccc2c1O[C@@H](CN(C)C(=O)Nc1ccc(F)cc1)[C@H](C)CN([C@H](C)CO)C2=O	i	nt	nt	nt	nt	nt
C[C@H](CO)N1C[C@H](C)[C@H](CN(C)CC2CCCCC2)Oc2ccc(NS(C)(=O)=O)cc2CC1=O	i	i	i	i	i	i
O=C(NC1CCCC1)[C@H]1[C@H](CO)[C@H]2Cn3c(cccc3=O)[C@H]2N1CC1CCOCC1	i	nt	nt	i	i	i
COc1ccc2c3c(n(C)c2c1)[C@@H](CO)N(C(C)=O)CC31CCN(C(=O)c2cnccn2)CC1	i	i	nt	i	23	i
O=C(NCCc1ccccc1)C1CCN(C2CCN(C(=O)CC3=CCCCC3)CC2)CC1	i	i	i	i	nt	i
Cc1cccc(S(=O)(=O)N[C@@H]2CC[C@@H](CCn3cc(-c4ccccn4)nn3)O[C@H]2CO)c1	i	i	nt	i	i	i
O=C(C1CCCC1)N1C[C@H]2[C@@H](c3ccccc31)[C@@H](CO)N2C(=O)c1ccccc1	i	i	i	i	51	i
O=C(O)CCNC(=O)c1ccc(Br)o1	nt	nt	i	nt	nt	nt
N#Cc1ccc(OCC(=O)NN2Cc3ccccc3C2=N)cc1	i	i	i	i	i	i
c1ccc([C@H]2CN3C(=N2)Sc2ccccc23)cc1	i	45	i	i	nt	i
O=C(COc1ccccc1C(=O)O)Nc1ccc(SC(F)F)cc1	i	43	i	i	i	i
COc1cccc(/C=N/NC(=O)c2cnccn2)c1O	i	i	58	i	i	i
O=S(=O)(c1cccc2cccnc12)N1CCCc2ccccc21	i	43.2	i	i	i	i
COc1ccc(Nc2nc3cc(C)ccc3cc2C#N)cc1	i	i	i	i	i	i
COc1cccc(S(=O)(=O)N[C@@H]2CC[C@@H](CCn3cc(-c4ccc(F)cc4)nn3)O[C@H]2CO)c1	i	i	i	i	i	i
C[C@H](CO)N1C[C@H](C)[C@H](CN(C)C)Oc2ccc(NC(=O)Nc3ccc(F)cc3)cc2C1=O	i	i	45.6	i	i	nt
C[n+]1c(-c2ccccc2)cc2c(=Cc3ccccc3)c3ccccc3n21	i	i	i	nt	i	i
C/C=C/c1ccc([C@@H]2[C@@H](CNC(=O)C3CC3)N(C(=O)CC)[C@H]2CO)cc1	i	i	i	i	25.7	i

Assay outcomes as filed in PubChem BioAssay.
